Each structure is given as a SMILES string. Read-outs that look alike come from different tables or passages of the source. Some results are limits rather than exact numbers.

The subject of series [1] is A549 cells (human lung carcinoma). Nature of the series: MTT cytotoxicity assay, A549. The class given is cell-based. Conditions: read-out: (IC50 ± SD) A549.
The subject of series [2] is SKOV3 cells (human ovarian carcinoma). Nature of the series: MTT cytotoxicity assay, SKOV3. The format is cell-based. Conditions: read-out: (IC50 ± SD) SKOV3, at least 72 h incubation, mean ± SD. The gist of the method: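 Cells were grown in RPMI 1640 with 10% FBS and 1% penicillin-streptomycin at 37 °C, humidified CO2. They were seeded at 0.8 × 10^4 cells/well and allowed 24 h recovery. Test compound was added at 1–100 μM in triplicate for at least 72 h. Medium was replaced with 0.5 mg/mL MTT for 3 h at room temperature, and formazan was dissolved in DMSO. Absorbance was read at 490 nm. IC50 came from curve fitting, reported as mean ± SD.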

A further series concerns SKOV3 cells. Briefly: Intracellular ROS determination. The format is cell-based, human. The conditions noted are these: SKOV3, 1000 μM, positive control. The gist of the method: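 SKOV3 single-cell suspension (300 × 10^3) was exposed to test compound at 10, 20 or 40 μM for 2 h at 37 °C; untreated cells served as negative control. Cells were washed and loaded with DCFH-DA in phenol red-free RPMI for 1 h at 37 °C. The positive control got H2O2 (1000 μM) for a further 20 min. At least 15000 events were acquired by flow cytometry. ROS is reported as MFI divided by the untreated MFI0.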

Another series concerns MCF-7 cells. Nature of the series: Comet assay. The format is cell-based, human. Conditions: MCF-7, 1 μM, positive control, versus untreated cells. The gist of the method:
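Alkaline comet assay on MCF-7 cells (5 × 10^5). Cells got test compound at 10 or 50 μM, doxorubicin at 1 μM as positive control, or no treatment, for 20 min at 37 °C in 5% CO2. Cells were embedded in LMPA over NMPA-coated slides, lysed cold overnight and held 40 min in alkaline buffer. Slides were electrophoresed at 24 V/300 mA, neutralised at pH 7.4, ethanol-dehydrated, PI-stained (50 μg/ml) and imaged by fluorescence microscopy at 20×.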

Setting [3] is: MTT, at least 72 h incubation, mean ± SD.

Take `N.N.[Cl][Pt][Cl]` [Cisplatin, reference compound]: the half-inhibitory concentration (IC50) in series [1] (setting [3]) worked out at 9.71 ± 1.7 µM; in series [2], 14.5 ± 1.54 µM.

As to `OO` [Complex H2O2, H2O2], in the series with SKOV3 cells, the ROS induction result is “could induce ROS production within 20 minutes”.

`C=CCP(c1ccccc1)c1ccccc1` [PPh2allyl, allyldiphenylphosphine]: the IC50 in series [1] (setting [3]) is more than 100 µM.

`Sc1nc2ccccc2[nH]1` [Sbi, benzimidazole-2-thiol]: the concentration for half-maximal inhibition (IC50) in series [1] (Homo sapiens, A549, 72 h) is more than 100 µM.

In the case of `Sc1nc2ccccc2s1` [Sbt, benzothiazole-2-thiol], in series [1] (Homo sapiens, A549, 72 h), the IC50 is more than 100 µM.

With `Sc1ccccn1` [Spy, pyridine-2-thiol], in series [1] (Homo sapiens, A549, 72 h), the IC50 is more than 100 µM.

For the molecule `FC(F)(F)c1ccc(S)nc1` [Spy-5-CF3, 5-(trifluoromethyl)-pyridine-2-thiol], the half-maximal inhibitory concentration (IC50) in series [1] (Homo sapiens, A549, 72 h) is more than 100 µM.

For `Sc1ncccn1` [SpyN, pyrimidine-2-thiol], in series [1] (Homo sapiens, A549, 72 h), the concentration for half-maximal inhibition (IC50) is more than 100 µM.

`COc1cccc2c1C(=O)c1c(O)c3c(c(O)c1C2=O)C[C@@](O)(C(=O)CO)C[C@@H]3O[C@H]1C[C@H](N)[C@H](O)[C@H](C)O1` [doxorubicin]: in the series on MCF-7 cells, the “percentage of degraded DNA in the tail” value was “remarkably increase”.

The values are drawn from publication PMC7108934 (ChemPlusChem, 2019).
